Results taken from ChEMBL document CHEMBL1137969, “Subtype-selective nicotinic receptor antagonists: potential as tobacco use cessation agents” (Bioorg Med Chem Lett, 2004).

Assays:
[1] = target: Neuronal acetylcholine receptor subunit alpha-7 (Rattus norvegicus, UniProt Q05941); test: Inhibition of [3H]-MLA binding to Nicotinic acetylcholine receptor alpha-7 in rat brain membranes; NA= Not active; format: cell membranes
Outline: (§1)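 Rat whole brain minus cortex and cerebellum, homogenized in HEPES buffer (pH 7.5), washed by repeated 25,000g spins with one 37 °C 10-min incubation, stored at −70 °C. Membranes ([…]) incubated 60 min at room temperature with 3 nM radioligand plus analogue ([…]) in HEPES assay buffer with 50 mM Tris. Nonspecific binding defined with […] MLA, respectively. PEI-soaked GF/B filtration. Four independent experiments.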

[2] = target: T1, Neuronal acetylcholine receptor; alpha4/beta2 (Rattus norvegicus, UniProt P09483+P12390); test: Inhibition of [3H]nicotine binding to Nicotinic acetylcholine receptor alpha4-beta2 in rat brain membranes; format: cell membranes
Outline: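 Rat whole-brain membranes (cortex and cerebellum removed), washed by repeated centrifugation and stored at −70 °C. Incubated with 3 nM [³H]nicotine and a range of analogue concentrations in pH 7.5 HEPES-based buffer with Tris, 60 min at room temperature. Nonspecific binding defined with nicotine. Filtration on PEI-soaked GF/B filters, scintillation counting. Ki is the mean of four independent experiments with standard error.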

Rattus norvegicus [3] = organism: Rattus norvegicus; test: Inhibitory activity against nAChR mediated nicotine-evoked [3H]DA overflow using rat striatal slices; format: functional, organism-based
Outline: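 Rat striatal slices preincubated in oxygenated Krebs' buffer (pH 7.4) at 34 °C, loaded with [³H]DA during the last 30 min of the 60-min incubation. Slices then superfused at 34 °C with buffer containing nomifensine and pargyline. Nicotine-evoked overflow was normalized to slice tritium content, using a repeated-measures design.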

[4] = target: T1, Neuronal acetylcholine receptor; alpha4/beta2; test: Inhibition of [3H]nicotine binding to Nicotinic acetylcholine receptor alpha4-beta2 in rat brain membranes; NA= Not active; format: cell membranes; outline: as §1
Rattus norvegicus [5] = organism: Rattus norvegicus; test: Inhibitory activity against nAChR mediated nicotine-evoked [3H]DA overflow using rat striatal slices; Not determined; format: functional, organism-based
Outline: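 Rat striatal slices (4–6 mg) preincubated 60 min in oxygenated Krebs' buffer, pH 7.4, at 34 °C, […] [³H]DA (final) over the last 30 min. Slices then superfused at 1 mL/min, 34 °C, with nomifensine and pargyline present. Fractional release normalized to slice total tritium. Intrinsic and inhibitory activity measured on slices from the same rat. Means of 3–6 experiments.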

Chain of Neuronal acetylcholine receptor subunit alpha-7 (Q05941 whole entry): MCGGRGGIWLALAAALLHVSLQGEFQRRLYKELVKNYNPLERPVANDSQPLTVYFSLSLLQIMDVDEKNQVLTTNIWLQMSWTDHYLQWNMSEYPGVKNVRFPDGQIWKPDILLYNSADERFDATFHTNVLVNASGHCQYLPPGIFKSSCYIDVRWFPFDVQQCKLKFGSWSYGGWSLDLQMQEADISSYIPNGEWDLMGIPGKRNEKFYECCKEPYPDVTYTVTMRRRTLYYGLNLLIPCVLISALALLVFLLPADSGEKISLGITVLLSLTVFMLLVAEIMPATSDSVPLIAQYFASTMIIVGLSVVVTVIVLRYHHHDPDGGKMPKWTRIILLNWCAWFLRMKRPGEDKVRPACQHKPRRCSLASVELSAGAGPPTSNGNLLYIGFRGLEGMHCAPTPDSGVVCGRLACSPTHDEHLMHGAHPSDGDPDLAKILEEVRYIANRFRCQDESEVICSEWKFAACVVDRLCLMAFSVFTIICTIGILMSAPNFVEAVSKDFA
T1 sequence (P09483 whole entry): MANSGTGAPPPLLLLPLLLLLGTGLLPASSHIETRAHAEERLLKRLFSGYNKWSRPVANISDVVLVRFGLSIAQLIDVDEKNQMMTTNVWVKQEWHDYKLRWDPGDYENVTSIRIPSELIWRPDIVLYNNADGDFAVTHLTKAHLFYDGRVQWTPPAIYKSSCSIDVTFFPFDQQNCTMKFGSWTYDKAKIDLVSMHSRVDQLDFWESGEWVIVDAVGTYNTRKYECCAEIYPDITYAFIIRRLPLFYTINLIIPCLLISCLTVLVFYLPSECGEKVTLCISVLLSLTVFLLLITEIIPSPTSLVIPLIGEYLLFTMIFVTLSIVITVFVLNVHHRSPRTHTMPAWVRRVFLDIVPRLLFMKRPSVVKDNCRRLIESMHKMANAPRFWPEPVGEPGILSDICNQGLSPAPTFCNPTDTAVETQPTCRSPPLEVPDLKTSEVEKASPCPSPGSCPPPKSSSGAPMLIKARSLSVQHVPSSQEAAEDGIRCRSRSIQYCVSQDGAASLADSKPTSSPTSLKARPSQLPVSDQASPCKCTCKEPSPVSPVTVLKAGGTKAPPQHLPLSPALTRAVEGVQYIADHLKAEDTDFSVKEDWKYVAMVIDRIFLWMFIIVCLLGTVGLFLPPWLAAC
T1 sequence (P12390 whole entry): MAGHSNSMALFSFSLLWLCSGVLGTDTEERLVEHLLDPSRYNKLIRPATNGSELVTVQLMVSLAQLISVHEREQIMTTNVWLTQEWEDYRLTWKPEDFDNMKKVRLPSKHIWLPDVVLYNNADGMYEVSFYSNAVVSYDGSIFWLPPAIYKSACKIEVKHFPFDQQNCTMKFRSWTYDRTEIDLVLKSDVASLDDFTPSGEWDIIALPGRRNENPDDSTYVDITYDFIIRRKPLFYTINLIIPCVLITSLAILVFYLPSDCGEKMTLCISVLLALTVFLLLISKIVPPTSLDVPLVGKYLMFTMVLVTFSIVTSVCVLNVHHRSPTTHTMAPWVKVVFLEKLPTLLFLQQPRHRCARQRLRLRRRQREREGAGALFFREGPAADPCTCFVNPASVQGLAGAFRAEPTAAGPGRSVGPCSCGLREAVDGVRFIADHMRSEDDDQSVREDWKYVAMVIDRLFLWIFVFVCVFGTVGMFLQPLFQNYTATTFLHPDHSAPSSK

Ki [1] | Ki [4] | IC50 (Rattus norvegicus [5]) [nM] | SMILES | Ki [2] [nM] | IC50 (Rattus norvegicus [3]) [nM]
Not Active |  |  | Cc1ccc[n+](CCCCCCCCC[n+]2cccc(C)c2)c1.[Br-].[Br-] |  | 
Not Active | Not Active |  | CCCCCCCCCCC[n+]1cccc(C)c1.[I-] |  | 
Not Active | Not Active |  | Cc1ccc[n+](CCCCCC[n+]2cccc(C)c2)c1.[I-].[I-] |  | 1660
Not Active | Not Active | 10 | Cc1ccc[n+](CCCCCCCC[n+]2cccc(C)c2)c1.[I-].[I-] |  | 
Not Active | Not Active |  | CCCCCCCCCCCC[n+]1cccc(C)c1.[I-] |  | 30
Not Active | Not Active |  | CCCCCCCC[n+]1cccc(C)c1.[I-] |  | 1000
Not Active |  |  | CCCCCCCCC[n+]1cccc(C)c1.[I-] | 62000 | 

SMILES | Ki [1] | Ki [4] | IC50 (Rattus norvegicus [5]) [nM] | Ki [2] [nM] | IC50 (Rattus norvegicus [3]) [nM]
CCCCCCCCCC[n+]1cccc(C)c1.[I-] | Not Active |  |  | 26000 | 300
Cc1ccc[n+](CCCCCCCCCCC[n+]2cccc(C)c2)c1.[Br-].[Br-] | Not Active |  |  |  | 610
Cc1ccc[n+](CCCCCCCCCCCC[n+]2cccc(C)c2)c1.[Br-].[Br-] | Not Active |  |  |  | 5
Cc1ccc[n+](CCCCCCCCCC[n+]2cccc(C)c2)c1.[I-].[I-] | Not Active | Not Active |  |  | 30
